In PMC6536312 (Bioorganic & medicinal chemistry, 2019):
Like-named read-outs stand apart in the source and are kept apart here.

How the values were obtained:
[1] = tested on: MDA-MB-231 cells; assay: Cell viability study; type: cell-based, human
How it was run: (§1)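 Cells were maintained in high-glucose GlutaMax DMEM with 10% heat-inactivated FBS. They were seeded at 20,000/well, left overnight in 5% FBS medium, then dosed in 1:9 DMSO/acetone against vehicle controls, redosed every 24 h for the 48 h and 72 h runs. Resazurin (0.02% in PBS) was added for 2-3 h, read at ex 560/em 590 nm. IC50 came from nonlinear regression of log concentration versus % control.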

[2] = target: T1, σ2 receptor (Rattus norvegicus, UniProt Q5U3Y7); conditions: previously reported; cited from earlier work
T1 sequence (Q5U3Y7 1-176): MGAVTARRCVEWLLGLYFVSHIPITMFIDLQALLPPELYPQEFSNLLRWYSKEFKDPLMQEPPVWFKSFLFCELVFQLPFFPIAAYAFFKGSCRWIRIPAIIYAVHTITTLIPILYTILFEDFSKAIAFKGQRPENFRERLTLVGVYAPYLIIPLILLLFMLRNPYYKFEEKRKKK

[3] = tested on: Panc-1 cells; assay: Cell viability study; type: cell-based, human
How it was run: as §1

[4] = target: T1, σ2 receptor; assay: Radioligand binding assay at sigma-2 receptor; conditions: for fold lower affinity at the σ2 receptor than compound 3: vs compound 3
[5] = target: σ1 receptor (Cavia porcellus, UniProt Q60492); assay: Radioligand binding assay at sigma-1 receptor
Chain of σ1 receptor (Q60492 whole entry): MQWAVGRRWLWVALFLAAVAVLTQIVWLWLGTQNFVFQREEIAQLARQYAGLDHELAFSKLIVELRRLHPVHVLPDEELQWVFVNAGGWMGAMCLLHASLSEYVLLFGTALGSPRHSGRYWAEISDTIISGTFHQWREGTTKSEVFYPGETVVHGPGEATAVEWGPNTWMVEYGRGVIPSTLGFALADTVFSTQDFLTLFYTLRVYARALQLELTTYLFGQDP

Structure (SMILES): N.N.[Cl][Pt][Cl] [Cisplatin]
- IC50 ([1]; read-out: IC50 (48 h), cell viability, MDA-MB-231, 48 h treatment): 50 ± 9.8 µM
- IC50 ([1]; read-out: IC50 (72 h), cell viability, MDA-MB-231, 72 h treatment): 64.2 ± 4.3 µM

Structure (SMILES): O=C(CCCN1CCCN(c2ccc(Cl)cc2)CC1)c1ccc(F)cc1 [Compound 1, 4-(4-(4-chlorophenyl)-1,4-diazepan-1-yl)-1-(4-fluorophenyl)butan-1-one]
- Ki(σ1)/Ki(σ2) [2]: 4.3
- IC50, cell viability [3]: sub-micromolar

Structure (SMILES): O=C1c2ccc(F)cc2CC1CCN1CCCN(c2ccc(Cl)cc2)CC1 (stereo not shown) [Compound 3]
- fold higher affinity for σ2 receptor compared to compound 1 ([4]; vs compound 1): greater than 9 fold
- fold lower affinity for the σ1 receptor compared to compound 1 ([5]; vs compound 1): more than 2 fold

Structure (SMILES): O=C1c2ccccc2CC1CCN1CCCN(c2ccc(Cl)cc2)CC1 (stereo not shown) [Compound 4, 2-(2-(4-(4-chlorophenyl)-1,4-diazepan-1-yl)ethyl)-2,3-dihydro-1H-inden-1-one]
- fold lower affinity at the σ2 receptor than compound 3 [4]: over 7 fold
- fold higher affinity than compound 3 at the σ1 receptor ([5]; vs compound 3): 3 fold

Structure (SMILES): O=C1c2ccc(Cl)cc2CC1CCN1CCCN(c2ccc(Cl)cc2)CC1 (stereo not shown) [Compound 8, 5-chloro-2-(2-(4-(4-chlorophenyl)-1,4-diazepan-1-yl)ethyl)-2,3-dihydro-1H-inden-1-one]
- fold lower affinity at the σ2 receptor than compound 3 [4]: over 31 fold

Structure (SMILES): O/N=C(\CCCN1CCCN(c2ccc(Cl)cc2)CC1)c1ccc(F)cc1 [Compound 12, 4-(4-(4-chlorophenyl)-1,4-diazepan-1-yl)-1-(4-fluorophenyl)butan-1-one oxime]
- IC50, cell viability [3]: sub-micromolar
